Source: ChEMBL document CHEMBL1154150, “Synthesis and anticonvulsant activity of some new bishydrazones derived from 3,4-dipropyloxythiophene” (Eur J Med Chem, 2009)
The source made the active and inactive calls. The rule behind the calls is not given here.

Key:
Mus musculus [1] = test: Anticonvulsant activity in CF1 mouse assessed as protection against 6 Hz electric shock-induced seizures at 100 mg/kg, ip after 0.25 hrs; assay type: functional, organism-based; design: dose 100 mg/kg
How it was run: (§1)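 Male CF-1 albino mice (18–25 g), compound suspended in 0.5% methyl cellulose/water or PEG 200, given i.p.; four mice per time point (0.25, 0.5, 1.0, 2.0, 4 h) challenged via corneal electrodes at 6 Hz, 32 mA for 3 s, current eliciting psychomotor seizure in 97% of animals; reported as protected/tested.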

Mus musculus [2] = test: Anticonvulsant activity in CF1 mouse assessed as protection against subcutaneous metrazole-induced seizures at 30 mg/kg, ip after 0.5 hrs; assay type: functional, organism-based; design: dose 30 mg/kg
Mus musculus [3] = test: Anticonvulsant activity in CF1 mouse assessed as protection against maximal electroshock-induced seizures at 30 mg/kg, ip after 0.5 hrs; assay type: functional, organism-based; design: dose 30 mg/kg
How it was run: (§2)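 Male CF-1 albino mice (18–25 g), dosed i.p. at 30, 100 or 300 mg/kg in 0.5% methyl cellulose/water or PEG 200 (0.01 ml/g); tested at intervals after dosing; protection = abolition of hind limb tonic extensor component of MES seizure; scored as protected/tested.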

Mus musculus [4] = test: Neurotoxicity in CF1 mouse at 300 mg/kg, ip after 0.5 hrs by rotarod test; assay type: toxicity, organism-based; design: dose 300 mg/kg, route intraperitoneal; details: in vivo
How it was run: (§3)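 Rotorod neurotoxicity in male CF-1 mice (18–25 g) after i.p. compound in 0.5% methyl cellulose/water or PEG 200 at 30, 100 or 300 mg/kg; reported as number showing toxicity/number tested.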

Mus musculus [5] = test: Anticonvulsant activity in CF1 mouse assessed as protection against subcutaneous metrazole-induced seizures at 300 mg/kg, ip after 0.5 hrs; assay type: functional, organism-based; design: dose 300 mg/kg
Mus musculus [6] = test: Anticonvulsant activity in CF1 mouse assessed as protection against 6 Hz electric shock-induced seizures at 100 mg/kg, ip after 4 hrs; assay type: functional, organism-based; design: dose 100 mg/kg; how it was run: as §1
Mus musculus [7] = test: Neurotoxicity in CF1 mouse at 300 mg/kg, ip after 4 hrs by rotarod test; assay type: toxicity, organism-based; design: dose 300 mg/kg, route intraperitoneal; details: in vivo; how it was run: as §3
Mus musculus [8] = test: Anticonvulsant activity in CF1 mouse assessed as protection against maximal electroshock-induced seizures at 300 mg/kg, ip after 0.5 hrs; assay type: functional, organism-based; design: dose 300 mg/kg; how it was run: as §2
Mus musculus [9] = test: Anticonvulsant activity in CF1 mouse assessed as protection against maximal electroshock-induced seizures at 100 mg/kg, ip after 0.5 hrs; assay type: functional, organism-based; design: dose 100 mg/kg; how it was run: as §2
Mus musculus [10] = test: Neurotoxicity in CF1 mouse at 30 mg/kg, ip after 0.5 hrs by rotarod test; assay type: toxicity, organism-based; design: dose 30 mg/kg, route intraperitoneal; details: in vivo; how it was run: as §3
Mus musculus [11] = test: Anticonvulsant activity in CF1 mouse assessed as protection against subcutaneous metrazole-induced seizures at 30 mg/kg, ip after 4 hrs; assay type: functional, organism-based; design: dose 30 mg/kg
Mus musculus [12] = test: Anticonvulsant activity in CF1 mouse assessed as protection against maximal electroshock-induced seizures at 30 mg/kg, ip after 4 hrs; assay type: functional, organism-based; design: dose 30 mg/kg; how it was run: as §2
Mus musculus [13] = test: Neurotoxicity in CF1 mouse at 100 mg/kg, ip after 4 hrs by rotarod test; assay type: toxicity, organism-based; design: dose 100 mg/kg, route intraperitoneal; details: in vivo; how it was run: as §3
Mus musculus [14] = test: Anticonvulsant activity in CF1 mouse assessed as protection against subcutaneous metrazole-induced seizures at 300 mg/kg, ip after 4 hrs; assay type: functional, organism-based; design: dose 300 mg/kg
Mus musculus [15] = test: Anticonvulsant activity in CF1 mouse assessed as protection against maximal electroshock-induced seizures at 300 mg/kg, ip after 4 hrs; assay type: functional, organism-based; design: dose 300 mg/kg; how it was run: as §2
Mus musculus [16] = test: Neurotoxicity in CF1 mouse at 30 mg/kg, ip after 4 hrs by rotarod test; assay type: toxicity, organism-based; design: dose 30 mg/kg, route intraperitoneal; details: in vivo; how it was run: as §3
Mus musculus [17] = test: Anticonvulsant activity in CF1 mouse assessed as protection against maximal electroshock-induced seizures at 100 mg/kg, ip after 4 hrs; assay type: functional, organism-based; design: dose 100 mg/kg; how it was run: as §2
Mus musculus [18] = test: Anticonvulsant activity in CF1 mouse assessed as protection against subcutaneous metrazole-induced seizures at 100 mg/kg, ip after 4 hrs; assay type: functional, organism-based; design: dose 100 mg/kg
Mus musculus [19] = test: Anticonvulsant activity in CF1 mouse assessed as protection against 6 Hz electric shock-induced seizures at 100 mg/kg, ip after 2 hrs; assay type: functional, organism-based; design: dose 100 mg/kg; how it was run: as §1
Mus musculus [20] = test: Anticonvulsant activity in CF1 mouse assessed as protection against subcutaneous metrazole-induced seizures at 100 mg/kg, ip after 0.5 hrs; assay type: functional, organism-based; design: dose 100 mg/kg
Mus musculus [21] = test: Neurotoxicity in CF1 mouse at 100 mg/kg, ip after 0.5 hrs by rotarod test; assay type: toxicity, organism-based; design: dose 100 mg/kg, route intraperitoneal; details: in vivo; how it was run: as §3

Row | Structure (SMILES) | Activity (Mus musculus [1]) | Activity (Mus musculus [2]) | Activity (Mus musculus [3]) | Activity (Mus musculus [4]) | Activity (Mus musculus [5]) | Activity (Mus musculus [6]) | Activity (Mus musculus [7]) | Activity (Mus musculus [8]) | Activity (Mus musculus [9]) | Activity (Mus musculus [10]) | Activity (Mus musculus [11]) | Activity (Mus musculus [12]) | Activity (Mus musculus [13]) | Activity (Mus musculus [14]) | Activity (Mus musculus [15]) | Activity (Mus musculus [16]) | Activity (Mus musculus [17]) | Activity (Mus musculus [18]) | Activity (Mus musculus [20]) | Activity (Mus musculus [21]) | further results
1 | CCCOc1c(C(=O)N/N=C\c2ccc3c(c2)Cc2ccccc2-3)sc(C(=O)N/N=C/c2ccc3c(c2)Cc2ccccc2-3)c1OCCC | inactive | inactive | inactive | Toxic | inactive | inactive | Toxic | inactive | inactive | Non-toxic | inactive | inactive | Non-toxic | inactive | inactive | Non-toxic | inactive | inactive |  |  | 
2 | CCCOc1c(C(=O)N/N=C\c2ccccc2)sc(C(=O)N/N=C/c2ccccc2)c1OCCC | inactive | inactive | inactive | Non-toxic | inactive | inactive | Non-toxic | inactive | inactive | Non-toxic | inactive | inactive | Non-toxic |  | inactive | Non-toxic | inactive | inactive | inactive | Non-toxic | Activity (Mus musculus [19]): inactive
3 | CCCOc1c(C(=O)N/N=C\c2c[nH]c3ccccc23)sc(C(=O)N/N=C/c2c[nH]c3ccccc23)c1OCCC | inactive | inactive | inactive | Toxic | inactive | inactive | Non-toxic | inactive | inactive | Non-toxic | inactive | inactive | Non-toxic | inactive | inactive | Non-toxic | inactive | inactive |  | Toxic | Activity (Mus musculus [19]): inactive
4 | CCCOc1c(C(=O)N/N=C(\C)c2cccs2)sc(C(=O)N/N=C(\C)c2cccs2)c1OCCC | inactive | inactive | inactive | Non-toxic | inactive |  | Non-toxic | inactive | inactive | Non-toxic | inactive | inactive | Non-toxic |  |  | Non-toxic | inactive | inactive | inactive | Non-toxic | 
5 | CCCOc1c(C(=O)N/N=C/c2ccc3cc(OC)ccc3c2)sc(C(=O)N/N=C/c2ccc3cc(OC)ccc3c2)c1OCCC |  | inactive | inactive | Non-toxic | inactive |  | Non-toxic | inactive | inactive | Non-toxic | inactive | inactive | Non-toxic | inactive | inactive | Non-toxic | inactive | inactive | inactive | Non-toxic | 
6 | CCCOc1c(C(=O)NN=C(C)C)sc(C(=O)NN=C(C)C)c1OCCC |  | inactive | inactive | Toxic | inactive |  | Non-toxic | inactive | inactive | Non-toxic | inactive | inactive | Non-toxic | inactive | inactive | Non-toxic | inactive | inactive | inactive | Non-toxic | 
7 | CCCOc1c(C(=O)N/N=C(\C)c2ccc[nH]2)sc(C(=O)N/N=C(\C)c2ccc[nH]2)c1OCCC |  | inactive | inactive | Non-toxic | inactive |  | Non-toxic | inactive | inactive | Non-toxic | inactive | inactive | Non-toxic | inactive | inactive | Non-toxic | inactive | inactive | inactive | Non-toxic | 
8 | CCCOc1c(C(=O)NN=C2CC(C)Sc3sccc32)sc(C(=O)NN=C2CC(C)Sc3sccc32)c1OCCC (configuration not stated) |  | inactive | inactive | Toxic | inactive |  | Non-toxic | inactive | inactive | Toxic | inactive | inactive | Non-toxic | inactive | inactive | Non-toxic | inactive | inactive | inactive | Toxic | 
